Data as given in the RNAGym collection of RNA variant scans (doi:10.1126/science.aae0568).
Variants at the floor of the assay were thinned out.

B1: tRNA (parent)
chain: GUUCCGUUGGCGUAAUGGUAACGCGUCUCCCUCCUAAGGAGAAGACUGCGGGUUCGAGUCCCGUACGGAACG

Variants of: B1
Experiment: yeast fitness relative to wild type (ratio to wild type); higher = fitter; tRNA-Arg(CCU), competitive growth, 37 C, YPD
In short: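 Variants of the tRNA-Arg(CCU) gene, chemically synthesised with a 3% per-site mutation rate at 69 sites, were placed at the native genomic locus in Saccharomyces cerevisiae. The pooled strains were competed in YPD at 37°C for 24 hours in six parallel replicates. Gene amplicons from the start population and from each end population were read by 100-nucleotide paired-end sequencing. Darwinian fitness relative to wild type came from changes in genotype frequencies; genotypes needed ≥ 100 starting reads, and estimates < 0.5 were set to 0.5.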

Row | Variant | yeast fitness
1 | A15G G25C | 0.987
2 | A15G G25A | 0.87
3 | A15G U19C A37U C49U G51A C60A | ≤ 0.5
4 | A15G G18A | 0.793
5 | A15G G18U | 0.75
6 | A15U A20G U28G C33U | ≤ 0.5
7 | A15U A21G C29U G44C C55A G56C | ≤ 0.5
8 | A15G U19G C66U | 0.721
9 | A15G U32G A40C | ≤ 0.5
10 | A15G G44A G50C C60U A70G | ≤ 0.5
11 | A15G C49G C66G G67C | ≤ 0.5
12 | A15G U28C C30U U59A A70C | ≤ 0.5
13 | A15G G17A C33U G39C C55A G67C | 0.66
14 | A15G G50A U54A A57C | 0.583
15 | A15G C49G | 0.782
16 | A15G C55A | 0.727
17 | A15U A20G C55U G63C | ≤ 0.5
18 | A15G C60G C62U | ≤ 0.5
19 | A15G G25A U32G A40G C60G | 0.501
20 | A15G U26G A57G | 0.611
21 | A15U A36U G41A | ≤ 0.5
22 | A15G U53A C55A U64G | 0.571
23 | A15G G18A G48C C61A | ≤ 0.5
24 | A15G U26G G41A G56A | ≤ 0.5

Row | Variant | yeast fitness
25 | A15G U19G A42G | 0.702
26 | A15G C61A C62G G68A | ≤ 0.5
27 | A15U A20C C27U | 0.748
28 | A15G C49U C60G | ≤ 0.5
29 | A15G G17A A40C | ≤ 0.5
30 | A15G G52A G67U | ≤ 0.5
31 | A15G G56A | 0.971
32 | A15U A21C G23C C55A U64A A65C G67A | ≤ 0.5
33 | A15G C49U A69U | 0.8
34 | A15G G17A C30A | 0.529
35 | A15G G41C A43C G67A | 0.535
36 | A15G U32C A37G C55A | ≤ 0.5
37 | A15U A21C G23C C55A | ≤ 0.5
38 | A15G U28G | 0.646
39 | A15U A21C | 0.611
40 | A15G U16A A20G A42G | 0.577
41 | A15U A20C U26A C30G U35A G38C U64A | ≤ 0.5
42 | A15U A40G | 0.598
43 | A15U A40C | 0.723
44 | A15G G23C G38C G52C G58A | 0.507
45 | A15G U19C C29U A37G | ≤ 0.5
46 | A15G G38C C49U | 0.544
47 | A15U A40U G68C | 0.627
48 | A15G C55G G56U G68C | ≤ 0.5

Row | Variant | yeast fitness
49 | A15G C34U A40U U54C | ≤ 0.5
50 | A15U A40G A42G A57U C62G C66U | ≤ 0.5
51 | A15G U35A A65C | ≤ 0.5
52 | A15G U35A A57G C62G | ≤ 0.5
53 | A15G U19A U28A C55A A65U | ≤ 0.5
54 | A15G C34U G41C C49U | ≤ 0.5
55 | A15G G50A | 0.929
56 | A15G G39C | 0.736
57 | A15G G17A C49U | 0.687
58 | A15G U19A A69U | 0.729
59 | A15G G23A G48A | 0.675
60 | A15G U54A G63C | 0.631
61 | A15G G17A A21C | ≤ 0.5
62 | A15G U26G G41C A43C | ≤ 0.5
63 | A15U A20U A45C A57G | ≤ 0.5
64 | A15G C62U A69C | 0.829
65 | A15G U28G U53A G56A | ≤ 0.5
66 | A15G U54C C66A | ≤ 0.5
67 | A15G U54G C55U A65G | ≤ 0.5
68 | A15G C62G C66G | ≤ 0.5
69 | A15G C62G C66U | 0.535
70 | A15G U19A U28A | ≤ 0.5
71 | A15U A36U | ≤ 0.5
72 | A15U A36C | ≤ 0.5

Row | Variant | yeast fitness
73 | A15U | 0.885
74 | A15G G23C C30A A42C G44A G51C | ≤ 0.5
75 | A15G G58A G63A G68C | ≤ 0.5
76 | A15G G63C | 0.918
77 | A15G C49G G63C | 0.594
78 | A15G G23C C30A A42C G51C | 0.537
79 | A15G U28C A37C A70U | ≤ 0.5
80 | A15G G17A C29G C31U A65G C66G | 0.552
81 | A15G G44C A65C | ≤ 0.5
82 | A15G G68A | 0.894
83 | A15G G39C C46U | 0.689
84 | A15G C60U | 0.786
85 | A15G G44C A57U | ≤ 0.5
86 | A15G U19G A40G | 0.582
87 | A15G G23C G38C G52C C66A | ≤ 0.5
88 | A15G G50C C60U | ≤ 0.5
89 | A15U A20G C27A C29A U47G C60G | ≤ 0.5
90 | A15U A37G A42C C49G C61U | ≤ 0.5
91 | A15G U32A G38A C49U | ≤ 0.5
92 | A15G U26C G56A A69U | ≤ 0.5
93 | A15G G23C G38C G52C U54C G58A | ≤ 0.5
94 | A15U A36G C55G | 0.565
95 | A15G G18A C49A | ≤ 0.5
96 | A15U A21C C24G C29U A42C U59G G67U | ≤ 0.5

Row | Variant | yeast fitness
97 | A15U A21C C24G C29U A42C U59G G67C | ≤ 0.5
98 | A15G G25A C27A G50A | 0.592
99 | A15G U19G | 0.985
100 | A15G U19C | 0.985
101 | A15G C34U A40U | ≤ 0.5
102 | A15U A21C C24G C29U A42C | ≤ 0.5
103 | A15G C49G C62G | ≤ 0.5
104 | A15U A21C C24G C29U A42C G56U U59A | ≤ 0.5
105 | A15G G25A U28C U35A G38A C46G C62U | 0.527
106 | A15U A37C | 0.678
107 | A15U A37G | 0.66
108 | A15G G23C A43G | 0.54
109 | A15U A37U G67C | ≤ 0.5
110 | A15U A20C | 0.646
111 | A15U A20G | 0.772
112 | A15G U26G C30U A40U G52A | ≤ 0.5
113 | A15U A37G C66G | ≤ 0.5
114 | A15G U64C A69C | 0.775
115 | A15U A20G C46G C61A | ≤ 0.5
116 | A15G G25C C55U | 0.562
117 | A15G U35A A57G | ≤ 0.5
118 | A15G G17C C61A | ≤ 0.5
119 | A15G U26G C55U A69U A70C | ≤ 0.5
120 | A15G G44U A57U G58A C66G | ≤ 0.5

Row | Variant | yeast fitness
121 | A15U A20G C27U G48C A70U | ≤ 0.5
122 | A15G U54G C55U | 0.561
123 | A15U A40U G63A | ≤ 0.5
124 | A15G G48C G51A A65C | ≤ 0.5
125 | A15G U16A A45U | 0.642
126 | A15G G51A A70U | 0.533
127 | A15G G38A A40C G50A U54A | ≤ 0.5
128 | A15G G23C U28A | ≤ 0.5
129 | A15G G17A | 0.881
130 | A15U A21C C24G C62G | ≤ 0.5
131 | A15G G18A C46U | 0.645
132 | A15G C60U C62U | 0.64
133 | A15U A21C C24G C29U A42C C55A | ≤ 0.5
134 | A15G G25C G48A | 0.637
135 | A15G C46U | 0.987
136 | A15G C46A | 0.884
137 | A15G U35A A70U | 0.572
138 | A15G G23C G38C C49U | ≤ 0.5
139 | A15G G41A A43U G50C | ≤ 0.5
140 | A15G C66U | 0.887
141 | A15G C66A | 0.657
142 | A15G G67U | 0.662
143 | A15G G67A | 0.868
144 | A15G G67C | 0.706

Row | Variant | yeast fitness
145 | A15G G50A G58C C66U | ≤ 0.5
146 | A15G U26A | 1.04
147 | A15U A20G U35C G48U C55G | ≤ 0.5
148 | A15G U35A | 0.602
149 | A15G G48C | 0.841
150 | A15G G48A | 0.879
151 | A15U A21C G23C C55A U64A A65C | ≤ 0.5
152 | A15G U19C G51C C55U | 0.582
153 | A15G G44A G58A | 0.992
154 | A15G U32G U35C A43C | 0.585
155 | A15G U19G A69C | 0.721
156 | A15G G48A C66U | 0.747
157 | A15G U28G A42U G48A G67A | ≤ 0.5
158 | A15U A20G A43C | 0.593
159 | A15G U28C U35A G38A C46G | 0.552
160 | A15G G23C C30A A42C G51C C61A G67A | ≤ 0.5
161 | A15G U19C A37U C49U G51A U64A | ≤ 0.5
162 | A15G G23C A37U A65U | ≤ 0.5
163 | A15G U54A A70U | 0.564
164 | A15G G17C C33A C46A G52A G63C | ≤ 0.5
165 | A15G U47A | 0.916
166 | A15G U47G | 0.782
167 | A15G U47C | 0.896
